Calls of active or inactive are those of the source. The rule behind the calls is not given here.
Key:
[1] = Dissociation constant, pKa of the compound; type: physicochemical
Histamine receptor H3 = Histamine receptor H3 (Macaca mulatta, UniProt Q865E1); assay: Displacement of [3H]N-alpha-methylhistamine from recombinant rhesus monkey histamine H3 receptor transfected in CHO cells after 1 hr by scintillation counting analysis; type: cell-based
Summary of the method: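 Membranes from CHO cells stably expressing recombinant rhesus monkey H3 receptor; displacement of [3H]N-α-methyl-histamine, reported as Ki.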

Rattus norvegicus = assay: Antidepression-like activity in rat assessed as decrease in immobility time at 60 mg/kg, po by forced swimming test; type: functional, organism-based; set-up: dose 60 mg/kg
Summary of the method: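 Rat forced-swim test, immobility time as read-out. Test agent given po in MC/0.6% + H2O at 1, 3 and 10 mg/kg; imipramine reference at 60 mg/kg po.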

Chain of Histamine receptor H3 (Q865E1 whole entry): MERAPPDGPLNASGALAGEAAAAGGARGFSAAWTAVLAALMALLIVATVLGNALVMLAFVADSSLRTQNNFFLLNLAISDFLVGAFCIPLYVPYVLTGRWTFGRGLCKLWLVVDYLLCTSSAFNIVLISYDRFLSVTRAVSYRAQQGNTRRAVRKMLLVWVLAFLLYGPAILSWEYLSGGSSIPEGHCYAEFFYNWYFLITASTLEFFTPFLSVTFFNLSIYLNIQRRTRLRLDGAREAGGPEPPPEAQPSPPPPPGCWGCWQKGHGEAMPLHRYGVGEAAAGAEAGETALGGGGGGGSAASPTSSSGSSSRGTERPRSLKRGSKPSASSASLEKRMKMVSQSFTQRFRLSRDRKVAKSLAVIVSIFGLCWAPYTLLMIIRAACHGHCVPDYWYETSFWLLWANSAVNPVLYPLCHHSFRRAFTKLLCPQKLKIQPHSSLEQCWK

| pKa [1] | Ki (Histamine receptor H3) [nM] | Structure (SMILES) | Activity (Rattus norvegicus) |
| --- | --- | --- | --- |
| 9.9 |  | Cc1nc(N2CC[C@H](N3CCC[C@@H]3C)C2)ccc1NC(=O)c1cccc2ccccc12 |  |
| 10.1 |  | Cc1cc(C(=O)Nc2ccc(N3CC[C@H](N4CCC[C@@H]4C)C3)cc2C)on1 |  |
| 10 |  | Cc1nc(N2CC[C@H](N3CCC[C@@H]3C)C2)ccc1NS(=O)(=O)c1ccc(F)c(F)c1 |  |
| 10.1 |  | Cc1cc(N2CC[C@H](N3CCC[C@@H]3C)C2)ccc1NC(=O)c1cc(F)ccc1C |  |
| 9.9 |  | Cc1nc(N2CC[C@H](N3CCC[C@@H]3C)C2)ccc1NC(=O)Cc1ccccc1 |  |

The remaining lines, values behind:

| Structure (SMILES) | pKa [1] | Ki (Histamine receptor H3) [nM] | Activity (Rattus norvegicus) |
| --- | --- | --- | --- |
| Cc1cccc(C(=O)Nc2ccc(N3CC[C@H](N4CCC[C@@H]4C)C3)cc2C)n1 | 10.1 | 1.4 |  |
| Cc1cc(N2CC[C@H](N3CCC[C@@H]3C)C2)ccc1NC(=O)c1ccoc1 | 10.1 |  |  |
| Cc1cc(C(=O)Nc2ccc(N3CC[C@H](N4CCC[C@@H]4C)C3)cc2C)n[nH]1 | 12.1 |  |  |
| CN(C)CCCN1c2ccccc2CCc2ccccc21 |  |  | Active |
| Cc1cc(N2CC[C@H](N3CCC[C@@H]3C)C2)ccc1NC(=O)c1cc(C)n(C)n1 | 10.1 |  |  |
| Cc1cc(N2CC[C@H](N3CCC[C@@H]3C)C2)ccc1NC(=O)c1ccco1 | 10.1 |  |  |
| Cc1nc(C(=O)Nc2ccc(N3CC[C@H](N4CCC[C@@H]4C)C3)cc2C)co1 | 10.1 |  |  |
| Cc1nc(N2CC[C@H](N3CCC[C@@H]3C)C2)ccc1NC(=O)c1ccccc1 | 9.9 | 3 |  |
